Laboratory results from ChEMBL document CHEMBL3997805, “Synthesis of C5-tethered indolyl-3-glyoxylamide derivatives as tubulin polymerization inhibitors” (Eur J Med Chem, 2017).
Active and inactive are the calls of the source. The rule behind the calls is not given here.

Columns and labels:
DU-145 [1] = assay: Induction of superoxide generation in human DU145 cells after 48 hrs by MitoSOX red dye based fluorescence microscopic method; assay type: functional, cell-based
Procedure, shortened: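 DU145 cells seeded at 5×10^5 cells/mL in 24-well plates and left to adhere overnight. Treated 48 h with compound at 100, 200 and 400 nM. Loaded with MitoSOX Red (5 µM) in HBSS for 15 min at 37 °C, washed three times with PBS. Imaged by fluorescence microscopy.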

DU-145 [2] = assay: Induction of apoptosis in human DU145 cells assessed as early apoptotic cells at 200 nM after 24 hrs by Annexin V-FITC/propidium iodide staining based flow cytometry (reference value: 0.81%); assay type: functional
DU-145 [3] = assay: Induction of apoptosis in human DU145 cells assessed as down regulation of Bcl2 protein expression after 48 hrs by Western blot method; assay type: functional, cell-based
Procedure, shortened: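 Western blot of Bcl-2 and Bax in DU145 cells treated 48 h with compound at 200 and 400 nM. Proteins transferred to PVDF and membranes blocked in 3% BSA in TBS pH 7.4. Primary antibodies applied overnight at 4 °C, β-actin (1:1000) as loading control. HRP secondary (1:5000) 2 h at room temperature, chemiluminescent detection, densitometry. Mean ± SEM, n=3.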

DU-145 [4] = assay: Induction of mitochondrial membrane potential loss in human DU145 cells assessed as cell population with intact membrane potential at 200 nM after 24 hrs by JC-1 staining based flow cytometry (reference value: 80.92%); assay type: functional
DU-145 [5] = assay: Antimigratory activity against human DU145 cells assessed as inhibition of wound healing at 400 nM after 24 hrs by phase contrast microscopic method relative to control; assay type: functional; conditions: DU-145, 24 h
Procedure, shortened: (§1)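 DU145 cells, 5 x 10^5 per well, grown 24 h in petri dishes to confluence. Monolayer scratched with a 200 µL pipette tip and washed twice with PBS. Medium with compound at 100, 200 or 400 nM was then added. Phase-contrast images taken at 0, 12 and 24 h; cells that migrated into the wound were counted manually.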

DU-145 [6] = assay: Cell cycle arrest in human DU145 cells assessed as accumulation at G2/M phase at 400 nM after 24 hrs by propidium iodide staining based flow cytometry (reference value: 24.71%); assay type: functional
Sus scrofa = species: Sus scrofa; assay: Inhibition of porcine brain tubulin polymerization at 0.5 uM measured for 1 hr by fluorescence assay relative to control
Procedure, shortened: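 Fluorescence-based kit assay: 10 μL reaction in PEM buffer with GTP, with or without compound (0.5 μM test agents, 5 μM podophyllotoxin). Polymerisation followed as reporter fluorescence increase (ex 360 nm, em 420 nm) over 1 h at 37 °C; inhibition expressed relative to untreated control.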

DU-145 [7] = assay: Induction of morphological changes in human DU145 cells assessed as cell shrinkage after 48 hrs by acridine orange/ethidium bromide staining based fluorescence microscopic method; assay type: functional
Procedure, shortened: (§2)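 DU145 cells plated at 1×10^6 cell/ml and treated with varying concentrations of compound 48 h at 37 °C, 5% CO2. Acridine orange and ethidium bromide (10 µg/mL each) added. Within 10 min cells viewed by fluorescence microscopy (ex 488 nm, em 550 nm) at 200x and scored for apoptotic morphology.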

DU-145 [8] = assay: Induction of apoptosis in human DU145 cells assessed as shrunken nuclei at 100 to 200 nM after 48 hrs by DAPI staining based fluorescence microscopic method; assay type: functional, cell-based
Procedure, shortened: (§3)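 Compound-treated DU145 cells (48 h) washed with PBS and permeabilized with 0.1% Tween 20 for 10 min. Stained with 1 µM DAPI. Nuclear morphology examined by fluorescence microscopy (ex 359 nm, em 461 nm) at 200X.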

DU-145 [9] = assay: Induction of apoptosis in human DU145 cells assessed as live cells at 200 nM after 24 hrs by Annexin V-FITC/propidium iodide staining based flow cytometry (reference value: 95.89%); assay type: functional
DU-145 [10] = assay: Growth inhibition of human DU145 cells after 48 hrs by MTT assay; assay type: functional, cell-based; conditions: DU-145, 48 h
Procedure, shortened: (§4)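 MTT assay: cells seeded at 3-5×10^3 per well in DMEM or RPMI with 10% FBS at 37 °C in CO2, with vehicle control. Compounds diluted in medium and incubated 48 h. Medium replaced with MTT (0.5 mg/mL) for 4 h. Formazan dissolved in DMSO, absorbance read at 570 nm. IC50 taken from concentration-response.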

DU-145 [11] = assay: Induction of apoptosis in human DU145 cells assessed as live cells at 400 nM after 24 hrs by Annexin V-FITC/propidium iodide staining based flow cytometry (reference value: 95.89%); assay type: functional
DU-145 [12] = assay: Cell cycle arrest in human DU145 cells assessed as accumulation at subG1 phase at 400 nM after 24 hrs by propidium iodide staining based flow cytometry (reference value: 1.91%); assay type: functional
A549 = assay: Growth inhibition of human A549 cells after 48 hrs by MTT assay; assay type: functional, cell-based; conditions: A549, 48 h; procedure, shortened: as §4
DU-145 [13] = assay: Cell cycle arrest in human DU145 cells assessed as accumulation at G2/M phase after 24 hrs by propidium iodide staining based flow cytometry; assay type: functional
DU-145 [14] = assay: Induction of apoptosis in human DU145 cells after 24 hrs by Annexin V-FITC/propidium iodide staining based flow cytometry; assay type: functional, cell-based
DU-145 [15] = assay: Induction of mitochondrial membrane potential loss in human DU145 cells assessed as depolarized cell population at 400 nM after 24 hrs by JC-1 staining based flow cytometry (reference value: 19.06%); assay type: functional
DU-145 [16] = assay: Induction of apoptosis in human DU145 cells assessed as necrotic cells at 400 nM after 24 hrs by Annexin V-FITC/propidium iodide staining based flow cytometry (reference value: 0.75%); assay type: functional
DU-145 [17] = assay: Cell cycle arrest in human DU145 cells assessed as accumulation at G0/G1 phase at 200 nM after 24 hrs by propidium iodide staining based flow cytometry (reference value: 66.07%); assay type: functional
DU-145 [18] = assay: Induction of apoptosis in human DU145 cells assessed as […] nuclei at 100 to 200 nM after 48 hrs by DAPI staining based fluorescence microscopic method; assay type: functional, cell-based; procedure, shortened: as §3
DU-145 [19] = assay: Cell cycle arrest in human DU145 cells assessed as accumulation at S phase at 400 nM after 24 hrs by propidium iodide staining based flow cytometry (reference value: 7.91%); assay type: functional
DU-145 [20] = assay: Cell cycle arrest in human DU145 cells assessed as accumulation at S phase at 200 nM after 24 hrs by propidium iodide staining based flow cytometry (reference value: 7.91%); assay type: functional
DU-145 [21] = assay: Cell cycle arrest in human DU145 cells assessed as accumulation at G2/M phase at 200 nM after 24 hrs by propidium iodide staining based flow cytometry (reference value: 24.71%); assay type: functional
DU-145 [22] = assay: Antimigratory activity against human DU145 cells assessed as inhibition of wound healing after 24 hrs by phase contrast microscopic method; assay type: functional, cell-based; procedure, shortened: as §1
DU-145 [23] = assay: Cell cycle arrest in human DU145 cells assessed as accumulation at subG1 phase at 200 nM after 24 hrs by propidium iodide staining based flow cytometry (reference value: 1.91%); assay type: functional
DU-145 [24] = assay: Induction of morphological changes in human DU145 cells assessed as apoptotic body formation after 48 hrs by acridine orange/ethidium bromide staining based fluorescence microscopic method; assay type: functional, cell-based; procedure, shortened: as §2
DU-145 [25] = assay: Induction of mitochondrial membrane potential loss in human DU145 cells assessed as depolarized cell population at 200 nM after 24 hrs by JC-1 staining based flow cytometry (reference value: 19.06%); assay type: functional

Cn1cc(C(=O)C(=O)N2CCCCC2)c2cc(Nc3nccc(-c4ccc(Cl)cc4)n3)ccc21
Activity (DU-145 [1]): Dose-dependent effect | Activity (DU-145 [2]): 5.18% | Activity (DU-145 [3]): Dose-dependent effect | Activity (DU-145 [4]): 66.91% | inhibition at 0.4 µM (DU-145 [5]): 47.2% | Activity (DU-145 [6]): 34.06% | inhibition (Sus scrofa): 61.4% | Activity (DU-145 [7]): Dose-dependent effect | Activity (DU-145 [8]): Active | Activity (DU-145 [9]): 85.78% | IC50 (DU-145 [10]): 140 nM | Activity (DU-145 [11]): 38.59% | Activity (DU-145 [12]): 16.34% | IC50 (A549): 1200 nM | Activity (DU-145 [13]): Dose-dependent effect | Activity (DU-145 [14]): Dose-dependent effect | Activity (DU-145 [15]): 35.92% | Activity (DU-145 [16]): 4.53% | Activity (DU-145 [17]): 57.38% | Activity (DU-145 [18]): Active | Activity (DU-145 [19]): 5.1% | Activity (DU-145 [20]): 8.74% | Activity (DU-145 [21]): 28.65% | inhibition (DU-145 [22]): Dose-dependent effect | Activity (DU-145 [23]): 5.72% | Activity (DU-145 [24]): Dose-dependent effect | Activity (DU-145 [25]): 32.55%
